Reference: ChEMBL document CHEMBL4725360, “Optimization of Acetazolamide-Based Scaffold as Potent Inhibitors of Vancomycin-Resistant Enterococcus” (J Med Chem, 2020)
≈ marks a conversion by molar mass, not a printed value. Calls of active or inactive are those of the source. The rule behind the calls is not given here.

Tests used:
Enterococcus faecium [1] = experiment: Antibacterial activity against Enterococcus faecium HM965 incubated for 18 to 20 hrs under aerobic condition by CLSI protocol based broth microdilution assay; type: functional; conditions: time hrs 18-20
In short: (§1)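 Broth microdilution per CLSI. Strains grown aerobically overnight on trypticase soy agar at 37 °C. Inoculum set to 0.5 McFarland, diluted in trypticase soy broth to about 5 × 10⁵ CFU/mL. Agents serially diluted, plates incubated aerobically at 37 °C for 18–20 h. MIC is the lowest concentration with no visible growth. Compound stocks 10 mg/mL in DMSO.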

Enterococcus faecium [2] = experiment: Inhibition of carbonic anhydrase in Enterococcus faecium ATCC 700221 assessed as antibacterial activity incubated for 18 to 20 hrs in presence of ambient air by CLSI protocol based broth microdilution assay; conditions: time hrs 18-20
In short: (§2)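 CLSI broth microdilution: inoculum about 5 × 10⁵ CFU/mL in trypticase soy broth with serial dilutions of agents. Paired plates incubated at 37 °C for 18–20 h, one set in ambient air ("normal"), the other under 5% CO₂. MIC is the lowest concentration completely inhibiting visible growth.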

Enterococcus faecium [3] = experiment: Inhibition of carbonic anhydrase in Enterococcus faecium ATCC 700221 assessed as antibacterial activity incubated for 18 to 20 hrs in presence of 5% CO2 by CLSI protocol based broth microdilution assay; conditions: time hrs 18-20; in short: as §2
Enterococcus faecium [4] = experiment: Antibacterial activity against Enterococcus faecium HM968 incubated for 18 to 20 hrs under aerobic condition by CLSI protocol based broth microdilution assay; type: functional; conditions: time hrs 18-20; in short: as §1
Enterococcus faecium [5] = experiment: Antibacterial activity against Enterococcus faecium NR-28978 incubated for 18 to 20 hrs under aerobic condition by CLSI protocol based broth microdilution assay; type: functional; conditions: time hrs 18-20; in short: as §1
Enterococcus faecium [6] = experiment: Antibacterial activity against Enterococcus faecium NR-31903 incubated for 18 to 20 hrs under aerobic condition by CLSI protocol based broth microdilution assay; type: functional; conditions: time hrs 18-20; in short: as §1
Enterococcus faecium [7] = experiment: Antibacterial activity against Enterococcus faecium NR-32065 incubated for 18 to 20 hrs under aerobic condition by CLSI protocol based broth microdilution assay; type: functional; conditions: time hrs 18-20; in short: as §1
Enterococcus faecium [8] = experiment: Antibacterial activity against Enterococcus faecium NR-31914 incubated for 18 to 20 hrs under aerobic condition by CLSI protocol based broth microdilution assay; type: functional; conditions: time hrs 18-20; in short: as §1
Enterococcus faecium [9] = experiment: Antibacterial activity against Enterococcus faecium NR-31916 incubated for 18 to 20 hrs under aerobic condition by CLSI protocol based broth microdilution assay; type: functional; conditions: time hrs 18-20; in short: as §1
Enterococcus faecium [10] = experiment: Antibacterial activity against Enterococcus faecium NR-32052 incubated for 18 to 20 hrs under aerobic condition by CLSI protocol based broth microdilution assay; type: functional; conditions: time hrs 18-20; in short: as §1
Enterococcus faecium [11] = experiment: Antibacterial activity against Enterococcus faecium NR-31971 incubated for 18 to 20 hrs under aerobic condition by CLSI protocol based broth microdilution assay; type: functional; conditions: time hrs 18-20; in short: as §1
Enterococcus faecalis [12] = experiment: Antibacterial activity against Enterococcus faecalis HM-335 incubated for 18 to 20 hrs under aerobic condition by CLSI protocol based broth microdilution assay; type: functional; conditions: time hrs 18-20; in short: as §1
Enterococcus faecalis [13] = experiment: Antibacterial activity against Enterococcus faecalis HM-334 incubated for 18 to 20 hrs under aerobic condition by CLSI protocol based broth microdilution assay; type: functional; conditions: time hrs 18-20; in short: as §1
Caco-2 = experiment: Cytotoxicity against human Caco2 cells at 128 ug/ml incubated for 2 hrs by MTS assay; type: cell-based; conditions: caco-2, 2 h, dose 128 µg/ml
In short: (§3)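 Caco-2 cells maintained in DMEM with 10% FBS, non-essential amino acids and penicillin-streptomycin at 37 °C, 5% CO₂. Compound exposure for 2 h in serum-free medium at several concentrations; DMSO-matched controls. Viability expressed relative to DMSO controls (mean ± SD), and CC₅₀ derived.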

[14] = Cytotoxicity against human Caco2 cells incubated for 2 hrs by MTS assay; type: cell-based; conditions: Caco-2 cells; in short: as §3
Enterococcus faecium [15] = experiment: Antibacterial activity against Enterococcus faecium NR-31972 incubated for 18 to 20 hrs under aerobic condition by CLSI protocol based broth microdilution assay; type: functional; conditions: time hrs 18-20; in short: as §1
Enterococcus faecalis [16] = experiment: Antibacterial activity against Enterococcus faecalis NR-31975 incubated for 18 to 20 hrs under aerobic condition by CLSI protocol based broth microdilution assay; type: functional, organism-based; conditions: time hrs 18-20; in short: as §1
Enterococcus faecalis [17] = experiment: Antibacterial activity against Enterococcus faecalis NR-31970 incubated for 18 to 20 hrs under aerobic condition by CLSI protocol based broth microdilution assay; type: functional, organism-based; conditions: time hrs 18-20; in short: as §1

Row | Structure (SMILES) | MIC (Enterococcus faecium [1]) [µg/mL] | inhibition (Enterococcus faecium [2]) | inhibition (Enterococcus faecium [3]) | MIC (Enterococcus faecium [4]) [µg/mL] | MIC (Enterococcus faecium [5]) [µg/mL] | MIC (Enterococcus faecium [6]) [µg/mL] | MIC (Enterococcus faecium [7]) [µg/mL] | MIC (Enterococcus faecium [8]) [µg/mL] | MIC (Enterococcus faecium [9]) [µg/mL] | MIC (Enterococcus faecium [10]) [µg/mL] | MIC (Enterococcus faecium [11]) [µg/mL] | MIC (Enterococcus faecalis [12]) [µg/mL] | MIC (Enterococcus faecalis [13]) [µg/mL] | MIC (Enterococcus faecium [15]) [µg/mL] | Activity (Caco-2) | CC50 at 2 h [14] [µg/mL] | Activity (Enterococcus faecalis [16]) | Activity (Enterococcus faecalis [17])
1 | CN[C@H](CC(C)C)C(=O)N[C@H]1C(=O)N[C@@H](CC(N)=O)C(=O)N[C@H]2C(=O)N[C@H]3C(=O)N[C@H](C(=O)N[C@H](C(=O)O)c4cc(O)cc(O)c4-c4cc3ccc4O)[C@H](O)c3ccc(c(Cl)c3)Oc3cc2cc(c3O[C@@H]2O[C@H](CO)[C@@H](O)[C@H](O)[C@H]2O[C@H]2C[C@](C)(N)[C@H](O)[C@H](C)O2)Oc2ccc(cc2Cl)[C@H]1O [VANCOMYCIN] | – | – | – | 64 (≈ 44.2 µM) | 32 (≈ 22.1 µM) | > 64 | 64 (≈ 44.2 µM) | 64 (≈ 44.2 µM) | > 64 | 64 (≈ 44.2 µM) | 64 (≈ 44.2 µM) | > 64 | – | > 64 | – | – | – | –
2 | CCNc1nnc(S(N)(=O)=O)s1 | > 64 | – | – | – | – | – | – | – | – | – | – | – | – | – | – | – | – | –
3 | CC(C)CC(=O)Nc1nnc(S(N)(=O)=O)s1 | 0.125 (≈ 0.473 µM) | – | – | 0.125 (≈ 0.473 µM) | 0.25 (≈ 0.946 µM) | 0.125 (≈ 0.473 µM) | 0.25 (≈ 0.946 µM) | 0.25 (≈ 0.946 µM) | 0.125 (≈ 0.473 µM) | 0.125 (≈ 0.473 µM) | 0.5 (≈ 1.89 µM) | 0.125 (≈ 0.473 µM) | 0.5 (≈ 1.89 µM) | 0.5 (≈ 1.89 µM) | Non-Toxic | > 128 | Active | Active
4 | CC(C)(C)CC(=O)Nc1nnc(S(N)(=O)=O)s1 | 0.015 (≈ 0.0539 µM) | Active | inactive | 0.015 (≈ 0.0539 µM) | 0.03 (≈ 0.108 µM) | 0.015 (≈ 0.0539 µM) | 0.007 (≈ 0.0251 µM) | 0.007 (≈ 0.0251 µM) | 0.03 (≈ 0.108 µM) | 0.015 (≈ 0.0539 µM) | 0.06 (≈ 0.216 µM) | 0.03 (≈ 0.108 µM) | 0.03 (≈ 0.108 µM) | 0.015 (≈ 0.0539 µM) | Non-Toxic | > 128 | Active | Active
5 | CC(C)(C)C(=O)Nc1nnc(S(N)(=O)=O)s1 | 0.25 (≈ 0.946 µM) | – | – | 0.5 (≈ 1.89 µM) | 0.25 (≈ 0.946 µM) | 0.5 (≈ 1.89 µM) | 0.25 (≈ 0.946 µM) | 0.5 (≈ 1.89 µM) | 0.5 (≈ 1.89 µM) | 0.5 (≈ 1.89 µM) | 0.5 (≈ 1.89 µM) | 0.5 (≈ 1.89 µM) | 0.5 (≈ 1.89 µM) | 1 (≈ 3.78 µM) | Non-Toxic | > 128 | Active | Active
6 | NS(=O)(=O)c1nnc(NC(=O)CC2CCC2)s1 | 0.25 (≈ 0.905 µM) | – | – | – | – | – | – | – | – | – | – | – | – | – | – | – | – | –
7 | NS(=O)(=O)c1nnc(NC(=O)CCc2ccccc2)s1 | 0.06 (≈ 0.192 µM) | Active | inactive | 0.25 (≈ 0.8 µM) | 0.5 (≈ 1.6 µM) | 0.25 (≈ 0.8 µM) | 0.125 (≈ 0.4 µM) | 0.25 (≈ 0.8 µM) | 0.125 (≈ 0.4 µM) | 0.5 (≈ 1.6 µM) | 0.125 (≈ 0.4 µM) | 0.125 (≈ 0.4 µM) | 0.015 (≈ 0.048 µM) | 0.125 (≈ 0.4 µM) | Non-Toxic | > 128 | – | –
8 | CC(=O)Nc1ccc(S(N)(=O)=O)cc1 | > 64 | – | – | – | – | – | – | – | – | – | – | – | – | – | – | – | – | –
9 | NS(=O)(=O)c1nnc(NC(=O)C2CCCCC2)s1 | 0.25 (≈ 0.861 µM) | – | – | 0.5 (≈ 1.72 µM) | 0.5 (≈ 1.72 µM) | 0.5 (≈ 1.72 µM) | 0.5 (≈ 1.72 µM) | 0.5 (≈ 1.72 µM) | 0.25 (≈ 0.861 µM) | 0.5 (≈ 1.72 µM) | 0.5 (≈ 1.72 µM) | 0.5 (≈ 1.72 µM) | 0.25 (≈ 0.861 µM) | 0.25 (≈ 0.861 µM) | Non-Toxic | > 128 | Active | Active
10 | NS(=O)(=O)c1nnc(NCC2CCCCC2)s1 | > 64 | – | – | – | – | – | – | – | – | – | – | – | – | – | – | – | – | –

Now from value to compound, other results behind:

Row | MIC (Enterococcus faecium [1]) [µg/mL] | inhibition (Enterococcus faecium [2]) | inhibition (Enterococcus faecium [3]) | MIC (Enterococcus faecium [4]) [µg/mL] | MIC (Enterococcus faecium [5]) [µg/mL] | MIC (Enterococcus faecium [6]) [µg/mL] | MIC (Enterococcus faecium [7]) [µg/mL] | MIC (Enterococcus faecium [8]) [µg/mL] | MIC (Enterococcus faecium [9]) [µg/mL] | MIC (Enterococcus faecium [10]) [µg/mL] | MIC (Enterococcus faecium [11]) [µg/mL] | MIC (Enterococcus faecalis [12]) [µg/mL] | MIC (Enterococcus faecalis [13]) [µg/mL] | MIC (Enterococcus faecium [15]) [µg/mL] | Structure (SMILES) | Activity (Caco-2) | CC50 at 2 h [14] [µg/mL] | Activity (Enterococcus faecalis [16]) | Activity (Enterococcus faecalis [17])
11 | 1 (≈ 3.43 µM) | Active | inactive | – | – | – | – | – | – | – | – | – | – | – | NS(=O)(=O)c1nnc(NC(=O)CN2CCCC2)s1 | – | – | – | –
12 | 0.25 (≈ 0.953 µM) | Active | inactive | 0.5 (≈ 1.91 µM) | 1 (≈ 3.81 µM) | 0.25 (≈ 0.953 µM) | 0.25 (≈ 0.953 µM) | 0.5 (≈ 1.91 µM) | 0.25 (≈ 0.953 µM) | 0.25 (≈ 0.953 µM) | 0.5 (≈ 1.91 µM) | 0.25 (≈ 0.953 µM) | 0.5 (≈ 1.91 µM) | 0.5 (≈ 1.91 µM) | NS(=O)(=O)c1nnc(NC(=O)CC2CC2)s1 | Non-Toxic | > 128 | – | –
13 | 1 (≈ 4.23 µM) | Active | inactive | – | – | – | – | – | – | – | – | – | – | – | CCC(=O)Nc1nnc(S(N)(=O)=O)s1 [PROPAZOLAMIDE] | – | – | – | –
14 | 2 (≈ 6.22 µM) | Active | inactive | – | – | – | – | – | – | – | – | – | – | – | NS(=O)(=O)c1nnc(NC(=O)CCN2CCOCC2)s1 | – | – | – | –
15 | 8 (≈ 25 µM) | Active | inactive | – | – | – | – | – | – | – | – | – | – | – | CN1CCN(CC(=O)Nc2nnc(S(N)(=O)=O)s2)CC1 | – | – | – | –
